Activity calls are given as the source filed them. The rule behind the calls is not given here.

In data set [1] the test system is Rattus norvegicus. Description: Lymphopenia activity in Lewis rat at 1 mg/kg, po measured after 2 to 4 hrs. It counts as functional, organism-based.
Data set [2] is described as follows: Lipophilicity, log D of the compound at pH 7.4 by chromatography. The conditions noted are these: buffer. It counts as physicochemical.
Data set [3] has as its target T1, Sphingosine 1-phosphate receptor 1 (Homo sapiens, UniProt P21453). Description: Agonist activity at human S1P1 receptor expressed in RH7777 cells by [35S]GTP-gammaS accumulation assay. The class given is cell-based. The procedure, abridged:
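RH7777 S1P1 membranes (1.5 µg/well) precoupled 30 min on ice to WGA SPA beads in 20 mM HEPES, 10 mM MgCl2, 100 mM NaCl, pH 7.4, with 10 µM GDP and 90 µg/mL saponin (final). 0.5 nM [35S]GTPγS final added to compound; plates read immediately by scintillation proximity.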
(GTPγS is a poorly hydrolysed GTP analogue; its binding reports G protein activation.)

In data set [4] the target is Sphingosine 1-phosphate receptor 3 (Homo sapiens, UniProt Q99500). Description: Agonist activity at human S1P3 receptor expressed in RBL cells by [35S]GTP-gammaS accumulation assay. It counts as cell-based. The procedure, abridged:
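Sucrose-gradient-purified RBL S1P3 membranes (0.44 µg/well) precoupled 30 min on ice to WGA SPA beads with 2 µg/well saponin in HEPES/MgCl2/NaCl buffer pH 7.4. 5 µM GDP final and 0.3 nM [35S]GTPγS final added, then dispensed onto compound in DMSO. Read by scintillation proximity after 3 h at room temperature.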

Data set [5] concerns the target T1, Sphingosine 1-phosphate receptor 1. Description: Agonist activity at human S1P1 receptor expressed in CHO-K1 EDG1 cells by beta-arrestin recruitment assay. The class given is cell-based. The method in brief:
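CHO-K1 cells stably expressing beta-arrestin 2 and S1P1 fused to complementing beta-galactosidase fragments; grown to 80% confluency, harvested enzyme-free, resuspended in HEPES/BSA assay buffer pH 7.4. Cells at 1x10^4/well added to compound in DMSO, 90 min at 37°C/5% CO2, then 15 min at room temperature; chemiluminescent detection mix 60 min at room temperature, luminescence read.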

Data set [6] relates to Rattus norvegicus. As to the kind of experiment: Lymphopenia activity in Lewis rat at 1 mg/kg, po measured at 8 hrs. It counts as functional, organism-based.
Data set [7] deals with Rattus norvegicus. Description: Lymphopenia activity in Lewis rat at 1 mg/kg, po measured after 24 hrs. The class given is functional, organism-based.

Chain of Sphingosine 1-phosphate receptor 3 (Q99500 whole entry): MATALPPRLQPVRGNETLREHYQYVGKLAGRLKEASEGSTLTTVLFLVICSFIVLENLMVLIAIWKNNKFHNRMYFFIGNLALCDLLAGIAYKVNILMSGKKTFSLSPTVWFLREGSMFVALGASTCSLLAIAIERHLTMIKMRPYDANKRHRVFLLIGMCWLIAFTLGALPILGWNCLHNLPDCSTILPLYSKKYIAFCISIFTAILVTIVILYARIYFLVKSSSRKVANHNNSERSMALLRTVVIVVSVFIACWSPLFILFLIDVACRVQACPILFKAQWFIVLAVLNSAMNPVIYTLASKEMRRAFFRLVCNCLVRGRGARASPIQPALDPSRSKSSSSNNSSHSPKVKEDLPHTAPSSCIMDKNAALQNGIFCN
T1 sequence (P21453 whole entry): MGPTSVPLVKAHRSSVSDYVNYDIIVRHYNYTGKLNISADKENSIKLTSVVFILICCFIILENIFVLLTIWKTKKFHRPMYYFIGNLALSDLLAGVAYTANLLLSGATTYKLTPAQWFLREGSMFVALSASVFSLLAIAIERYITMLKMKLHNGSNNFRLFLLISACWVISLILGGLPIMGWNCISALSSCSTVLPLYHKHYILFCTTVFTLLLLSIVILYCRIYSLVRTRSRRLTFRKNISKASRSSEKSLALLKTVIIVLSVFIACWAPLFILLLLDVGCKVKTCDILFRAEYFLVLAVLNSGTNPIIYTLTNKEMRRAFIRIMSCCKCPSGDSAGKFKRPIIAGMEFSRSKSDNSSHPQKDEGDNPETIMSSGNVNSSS

The chromatographic logD is lipophilicity estimated from chromatographic retention. A higher chromatographic logD goes with higher lipophilicity. The term EC50 denotes the concentration that produces a half-maximal response. Consider `Cc1c2c(nn1-c1nnc(-c3ccc(OC(C)C)c(C#N)c3)s1)CCN(CCC(=O)O)C2`, for which the outcome in the data set on Rattus norvegicus [1] and in the data set with Rattus norvegicus [6] was Active. Moreover, in data set [2], the chromatographic logD was 2.76. Besides, the half-maximal effective concentration (EC50) in data set [3] is 0.0158 µM; in data set [4] it was > 31.6 µM; in data set [5] it was 0.00316 µM.

Regarding `CC(C)Oc1ccc(-c2nnc(NC3CCN(CC(=O)O)CC3)s2)cc1Cl`, the half-maximal effective concentration (EC50) in data set [3] was 2.51 µM.

Turning to `CC(C)Oc1ccc(-c2nnc(Nc3ccc(CC(=O)O)cc3)s2)cc1Cl`, the concentration giving a half-maximal response (EC50) in data set [3] is 1.26 µM.

Turning to `CC(C)Oc1ccc(-c2nnc(N3CCC(N4CCCC(C(=O)O)C4)CC3)s2)cc1Cl` (stereo unspecified), the EC50 in data set [3] is 3.98 µM.

In the case of `CC(C)Oc1ccc(-c2nnc(-n3cc4c(n3)CCN(CCC(=O)O)C4)s2)cc1C#N`, the outcome in the data set on Rattus norvegicus [1] and with Rattus norvegicus [6] was Active. The compound also returned a chromatographic logD in data set [2] of 2.58. The EC50 in data set [3] was 0.0501 µM; in data set [4], > 31.6 µM; in data set [5], 0.00501 µM.

Turning to `CC(C)Oc1ccc(-c2nnc(-n3ncc4c3CCN(CCC(=O)O)C4)s2)cc1Cl`, the result in the data set on Rattus norvegicus [1] was inactive. This compound also returned a chromatographic logD in data set [2] of 3.54. Also, the 50% effective concentration (EC50) in data set [3] is 0.126 µM; in data set [4], 19.9 µM; in data set [5], 0.0501 µM.

With `CC(C)Oc1ccc(-c2nnc(-n3cc4c(n3)CCN(CCCC(=O)O)C4)s2)cc1Cl`, the chromatographic logD in data set [2] was found to be 3.56. Further, the half-maximal effective concentration (EC50) was 0.0126 µM in data set [3], > 31.6 µM in data set [4] and 0.00501 µM in data set [5].

Turning to `CC(C)Oc1ccc(-c2nnc(-n3cncn3)s2)cc1Cl`, the chromatographic logD in data set [2] was found to be 6.18. Also, the values for the EC50 in data set [3] and in data set [4] were 0.501 µM and > 31.6 µM, respectively.

Consider `CC(C)Oc1ccc(-c2nnc(N3CCc4cc(CCC(=O)O)ccc43)s2)cc1Cl`, for which the EC50 in data set [3] was 0.1 µM.

On to `CC(C)Oc1ccc(-c2nnc(-n3ncc4c3CCNC4)s2)cc1Cl`, for which the chromatographic logD in data set [2] came to 4.87. Also, the 50% effective concentration (EC50) was 0.398 µM in data set [3], > 31.6 µM in data set [4] and 0.794 µM in data set [5].

On to `Cc1nn(-c2nnc(-c3ccc(OC(C)C)c(Cl)c3)s2)c(C)c1CC(=O)O`, for which, in data set [2], the chromatographic logD was 3.62. For the same compound, the half-maximal effective concentration (EC50) was 1 µM in data set [3], > 31.6 µM in data set [4] and 1.58 µM in data set [5].

In turn, `CC(C)Oc1ccc(-c2nnc(-c3cnn(CC(=O)O)c3)s2)cc1Cl` gave a chromatographic logD in data set [2] of 2.82. For the same compound, the EC50 is 25.1 µM in data set [3] and > 31.6 µM in data set [4].

The compound `Cc1c(-c2nnc(-c3ccc(OC(C)C)c(Cl)c3)s2)cnn1CCC(=O)O` came in with a chromatographic logD in data set [2] of 3.16. The concentration for a half-maximal effect (EC50) in data set [3] is 2.51 µM; in data set [4] it was > 31.6 µM.

As for `CC(C)Oc1ccc(-c2nnc(NCCN)s2)cc1Cl`, the concentration giving a half-maximal response (EC50) in data set [3] was > 31.6 µM.

With `Cc1c2c(nn1-c1nnc(-c3ccc(OC(C)C)c(Cl)c3)s1)CCNC2`, the chromatographic logD in data set [2] was determined as 5.32. Also, the figures for the half-maximal effective concentration (EC50) in data set [3], in data set [4] and in data set [5] were 0.126 µM, > 31.6 µM and 0.158 µM, respectively.

Consider `CC(C)Oc1ccc(-c2nnc(-c3cnn(CCN4CCOCC4)c3)s2)cc1Cl`, for which the chromatographic logD in data set [2] came to 5.59. For the same compound, the EC50 in data set [3] is 10 µM; in data set [4], > 31.6 µM.

The compound `CC(C)Oc1ccc(-c2nnc(-c3ccnn3C)s2)cc1Cl` yielded a chromatographic logD in data set [2] of 7.04. Besides, the EC50 in data set [3] was 0.251 µM; in data set [4], > 31.6 µM.

Compound `Cc1nc(C)c(-c2nnc(-c3ccc(OC(C)C)c(Cl)c3)s2)s1` gave a chromatographic logD in data set [2] of 7.76. Further, the values for the half-maximal effective concentration (EC50) in data set [3] and in data set [4] were 0.251 µM and > 31.6 µM, respectively.

On to `CCCCCCCCc1ccc(CCC(N)(CO)CO)cc1`, for which the result with Rattus norvegicus [1] was Active.

`Cc1c(-c2noc(-c3ccc(OC(C)C)c(C#N)c3)n2)ccc2c1CCN(CCC(=O)O)C2` yielded a chromatographic logD in data set [2] of 3.41. In addition, the values for the EC50 in data set [3], in data set [4] and in data set [5] were 0.0316 µM, > 39.8 µM and 0.00501 µM, respectively.

In data set [2], `CC(C)Oc1ccc(-c2nnc(-c3ccccc3)s2)cc1Cl` gave a chromatographic logD of 8.65. Besides, the results for the concentration giving a half-maximal response (EC50) in data set [3] and in data set [4] were 0.251 µM and 20 µM, respectively.

As to `Cc1nn(-c2nnc(-c3ccc(OC(C)C)c(Cl)c3)s2)c(C)c1CCC(=O)O`, the chromatographic logD in data set [2] is 4.3. Also, the concentration for a half-maximal effect (EC50) in data set [3] is 0.0398 µM; in data set [4], > 31.6 µM; in data set [5], 0.02 µM.

In turn, `Cc1c2c(nn1-c1nnc(-c3ccc(OC(C)C)c(C#N)c3)s1)CCNC2` yielded a chromatographic logD in data set [2] of 3.73. For the same compound, the EC50 in data set [3] was 0.1 µM; in data set [4], > 31.6 µM; in data set [5], 0.0631 µM.

Turning to `Cc1[nH]ncc1-c1nnc(-c2ccc(OC(C)C)c(Cl)c2)s1`, in data set [2], the chromatographic logD was 5.45. Also, the values for the EC50 in data set [3] and in data set [4] were 0.126 µM and > 31.6 µM, respectively.

Take `Cc1c2c(nn1-c1nnc(-c3ccc(OC(C)C)c(C#N)c3)s1)CNCC2`: in data set [2], the chromatographic logD worked out at 4.23. Besides, the figures for the EC50 in data set [4] and in data set [5] were > 31.6 µM and 0.158 µM, respectively.

Compound `CC(C)Oc1ccc(-c2nnc(NC3=CCNCC3)s2)cc1Cl` showed an EC50 in data set [3] of 1.58 µM.

Turning to `CC(C)Oc1ccc(-c2nnc(-n3cc4c(n3)CCN(CCCC(=O)O)C4)s2)cc1C#N`, in data set [2], the chromatographic logD was 2.87. The EC50 in data set [4] was > 31.6 µM; in data set [5], 0.00631 µM.

As for `CC(C)Oc1ccc(-c2nnc(-n3cc4c(n3)CCN(CCC(=O)O)C4)s2)cc1Cl`, the outcome in the data set on Rattus norvegicus [1] was Active. In data set [2], this compound had a chromatographic logD of 3.26. The EC50 in data set [3] was 0.0126 µM; in data set [4] it was > 31.6 µM; in data set [5] it was 0.00398 µM. Further, in the data set with Rattus norvegicus [7], the result was inactive.

As to `CC(C)Oc1ccc(-c2nnc(-c3ccno3)s2)cc1Cl`, the chromatographic logD in data set [2] was 6.93. Moreover, the results for the concentration giving a half-maximal response (EC50) in data set [3] and in data set [4] were 1 µM and > 31.6 µM, respectively.

For the compound `Cc1c2c(nn1-c1nnc(-c3ccc(OC(C)C)c(C#N)c3)s1)CCN(CC(=O)O)C2`, in data set [2], the chromatographic logD was found to be 2.88. Further, the concentration for a half-maximal effect (EC50) in data set [4] is > 31.6 µM; in data set [5] it was 0.1 µM.

Take `CC(C)Oc1ccc(-c2nnc(-n3cc4c(n3)CCNC4)s2)cc1Cl`: in data set [2], the chromatographic logD was determined as 4.44. The EC50 in data set [3] was 0.631 µM; in data set [4], > 31.6 µM; in data set [5], 0.631 µM.

Regarding `CC(C)Oc1ccc(-c2nnc(-c3cn[nH]c3)s2)cc1Cl`, the chromatographic logD in data set [2] stood at 5. Besides, the half-maximal effective concentration (EC50) in data set [3] is 0.631 µM; in data set [4] it was > 31.6 µM.

In the case of `CC(C)Oc1ccc(-c2nnc(N3CCOc4c(CCC(=O)O)cccc43)s2)cc1Cl`, the EC50 in data set [3] was 0.251 µM.

Compound `CC(C)Oc1ccc(-c2nnc(-c3cncn3C)s2)cc1Cl` showed a chromatographic logD in data set [2] of 5.7. In addition, the EC50 in data set [3] was 0.0631 µM; in data set [4] it was > 31.6 µM.

The compound `CC(C)Oc1ccc(-c2nnc(-n3cc4c(n3)CCNC4)s2)cc1C#N` registered a chromatographic logD in data set [2] of 3.37. Further, the EC50 is 0.501 µM in data set [3], > 31.6 µM in data set [4] and 0.126 µM in data set [5].

Consider `CC(C)Oc1ccc(-c2nnc(NCCNCCC(=O)O)s2)cc1Cl`, for which the half-maximal effective concentration (EC50) in data set [3] is > 31.6 µM.

In data set [3], `CC(C)Oc1ccc(-c2nnc(N3CCNCC3)s2)cc1Cl` gave an EC50 of 6.31 µM.

Values taken from ChEMBL document CHEMBL3769384, “Discovery of Tetrahydropyrazolopyridine as Sphingosine 1-Phosphate Receptor 3 (S1P3)-Sparing S1P1 Agonists Active at Low Oral Doses” (J Med Chem, 2016).
